According to publication PMC8600646 (ACS Omega, 2021):
In brackets after ≈: the same amount, converted by molar mass. Several values for one entry are separate records, joined by “and”; a condition that tells them apart may be missing. Identical values can stand only once. Like-named read-outs stand apart in the source and are kept apart here.

Columns and labels:
Cyclic voltammetry = format: physicochemical; conditions: for Dred (CV): 1 mM; for Dox (CV): oxidized species
In short: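 Three-electrode cell: 3 mm glassy carbon working electrode (0.0707 cm2), Ag/AgCl in 3 M KCl reference, Pt wire counter. Electrode polished with 0.05 μm alumina and rinsed with water and methanol. Nitroxide starts at 1 mM; hydrotrope electrolytes readjusted to pH 7.0 (HCl) or, for the disulfonate, to about 0 (H2SO4). Triplicate CVs at 0.001–1 V/s, three cycles per rate.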

[1] = Linear sweep voltammetry with rotating disk electrode; format: physicochemical; conditions: for Dox (LSV): oxidized species
[2] = Electrochemical impedance spectroscopy; format: physicochemical
In short: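 Glassy carbon rotating disk (5 mm; 0.196 cm2) with Ag/AgCl reference and Pt wire counter; polished as for CV. Solutions hold 1 mM reduced radical plus 1 mM oxidised form, made by bulk electrolysis at 0.75 V vs Ag/AgCl for 5–10 h. Run at open-circuit potential, 2500 rpm, 10 mV amplitude, 0.5–100000 Hz. Rct comes from a Nyquist fit, then j0, then k0 assuming α = 0.5.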

[3] = Hydraulic radius calculated with the Stokes-Einstein equation; format: physicochemical; conditions: from Dred CV, 298K
In short: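 Stokes–Einstein estimate that uses Dred from the CV fits, the measured solution viscosity and T = 298 K. Viscosities come from a concentric-cylinder rotational rheometer (KCl-based solutions) or a calibrated Ubbelohde glass viscometer (1 M H2SO4 and 15 wt % proline).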

[4] = cited from earlier work; for Dred, previously reported: aqueous solution
[5] = cited from earlier work
[6] = Viscosity measurements of hydrotrope solutions; format: physicochemical; conditions: 20 wt % hydrotrope in 1 M KCl, rotational rheometer
In short: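 Rotational rheometer with concentric cylinder geometry over shear rates of 10 to 100/s. Solutions tested: 1 M KCl, 20 wt % NaXS and 20 wt % NapTS.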

[7] = for 3,4-dimethylbenzenesulfonate; cited from earlier work

CC1(C)CC(O)CC(C)(C)N1[O] [4-OH-TEMPO, 4-OH-TEMPO free radical]
formal reduction potential E0' (Cyclic voltammetry; 1 M KCl, no hydrotrope): 0.59 ± 0.00 V vs Ag/AgCl and 0.59 V vs Ag/AgCl | Dred (CV) (Cyclic voltammetry; 1 M KCl, no hydrotrope): 7.00 ± 0.24 × 10^–6 cm^2/s | standard rate constant k0 (CV) (Cyclic voltammetry; 1 M KCl, no hydrotrope, glassy carbon electrode): 0.35 ± 0.14 cm/s | standard rate constant k0 (CV) (Cyclic voltammetry; 20 wt % NaXS in 1 M KCl): 0.48 ± 0.19 cm/s | Dred (CV) (Cyclic voltammetry; 20 wt % NaXS in 1 M KCl): 3.33 ± 0.04 × 10^–6 cm^2/s | formal reduction potential E0' (Cyclic voltammetry; 20 wt % NaXS in 1 M KCl, vs Ag/AgCl): 0.59 ± 0.01 V | standard rate constant k0 (CV) (Cyclic voltammetry; 20 wt % NapTS in 1 M KCl): 0.95 ± 0.07 cm/s | Dred (CV) (Cyclic voltammetry; 20 wt % NapTS in 1 M KCl): 4.27 ± 0.14 × 10^–6 cm^2/s | formal reduction potential E0' (Cyclic voltammetry; 20 wt % NapTS in 1 M KCl, vs Ag/AgCl): 0.59 ± 0.00 V | standard rate constant k0 (CV) (Cyclic voltammetry; 20 wt % urea in 1 M KCl): 0.78 ± 0.16 cm/s | Dred (CV) (Cyclic voltammetry; 20 wt % urea in 1 M KCl): 5.90 ± 0.07 × 10^–6 cm^2/s | formal reduction potential E0' (Cyclic voltammetry; 20 wt % urea in 1 M KCl, vs Ag/AgCl): 0.59 ± 0.00 V | Dox (CV) (Cyclic voltammetry; 1 M KCl, no hydrotrope): 6.82 ± 0.32 × 10^–6 cm^2/s | Dox (CV) (Cyclic voltammetry; 20 wt % NaXS in 1 M KCl): 3.50 ± 0.11 × 10^–6 cm^2/s | Dox (CV) (Cyclic voltammetry; 20 wt % NapTS in 1 M KCl): 4.92 ± 0.15 × 10^–6 cm^2/s | Dox (CV) (Cyclic voltammetry; 20 wt % urea in 1 M KCl): 5.55 ± 0.12 × 10^–6 cm^2/s | Dred (LSV) ([1]; 1 M KCl, no hydrotrope): 10.53 × 10^–6 cm^2/s | standard rate constant k0 (LSV) ([1]; 1 M KCl, no hydrotrope): 0.09 ± 0.07 cm/s | Dred (LSV) ([1]; 20 wt % NaXS in 1 M KCl): 6.63 × 10^–6 cm^2/s | standard rate constant k0 (LSV) ([1]; 20 wt % NaXS in 1 M KCl): 0.12 ± 0.11 cm/s | Dred (LSV) ([1]; 20 wt % NapTS in 1 M KCl): 8.53 × 10^–6 cm^2/s | standard rate constant k0 (LSV) ([1]; 20 wt % NapTS in 1 M KCl): 0.32 ± 0.33 cm/s | Dox (LSV) ([1]; 1 M KCl, no hydrotrope): 6.03 × 10^–6 cm^2/s | Dox (LSV) ([1]; 20 wt % NaXS in 1 M KCl): 3.76 × 10^–6 cm^2/s | Dox (LSV) ([1]; 20 wt % NapTS in 1 M KCl): 4.40 × 10^–6 cm^2/s | standard rate constant k0 (EIS) ([2]; 1 M KCl, no hydrotrope): 0.08 ± 0.00 cm/s | standard rate constant k0 (EIS) ([2]; 20 wt % NaXS in 1 M KCl): 0.29 ± 0.11 cm/s | standard rate constant k0 (EIS) ([2]; 20 wt % NapTS in 1 M KCl): 0.12 ± 0.01 cm/s | hydraulic radius ([3]; 20 wt % NaXS): 3.7 Å | hydraulic radius ([3]; 20 wt % NapTS): 2.7 Å | hydraulic radius ([3]; no hydrotrope (1 M KCl)): 3.3 Å | Dred, previously reported ([4]; ref 11): 29.5 × 10^–6 cm^2/s | Dred, previously reported ([4]; ref 42): 7.7 × 10^–6 cm^2/s | formal reduction potential E0' ([4]; circumneutral pH): 0.59 V vs Ag/AgCl

Cc1cc2nc3c(=O)[nH]c(=O)nc-3n(C[C@H](O)[C@H](O)[C@H](O)COP(=O)(O)O)c2cc1C [FMN, riboflavin-5′-monophosphate]
aqueous solubility ([5]; 1.0 M KOH, no hydrotrope): 100 mM (≈ 45.6 mg/mL)

Oc1ccc(O)cc1 [hydroquinone, benzene-1,4-diol, reference compound]
solubility ([5]; deionized water, 4.0 M urea): 1500 mM (≈ 165 mg/mL)

sodium xylenesulfonate [NaXS]
viscosity of solution [6]: 1.8 × 10^–3 Pa·s | pKA [7]: 10.36
